Data from ChEMBL document CHEMBL1124459, “Activity of aromatic substituted phenylpiperazines lacking affinity for dopamine binding sites in a preclinical test of antipsychotic efficacy” (J Med Chem, 1989).

What was measured:
[1] = molecular target: T1, D(1A) dopamine receptor (Rattus norvegicus, UniProt P18901); test: Binding affinity at rat Dopamine receptor D1 by [3H]SCH-23390 displacement.
Method in brief: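 Rat striatal tissue suspended in 20 mM NaHepes without sucrose, at 250 volumes of the tissue weight. Labelled with [3H]SCH-23390 added as a 3 nM solution. Nonspecific binding set with unlabelled SCH-23390 added as a 30 μM solution. Incubated 20 min. Run in duplicate, with one to five concentration–response curves per compound.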

[2] = molecular target: T2, 5-hydroxytryptamine receptor 1A (Rattus norvegicus, UniProt P19327)
T2 sequence (P19327 whole entry): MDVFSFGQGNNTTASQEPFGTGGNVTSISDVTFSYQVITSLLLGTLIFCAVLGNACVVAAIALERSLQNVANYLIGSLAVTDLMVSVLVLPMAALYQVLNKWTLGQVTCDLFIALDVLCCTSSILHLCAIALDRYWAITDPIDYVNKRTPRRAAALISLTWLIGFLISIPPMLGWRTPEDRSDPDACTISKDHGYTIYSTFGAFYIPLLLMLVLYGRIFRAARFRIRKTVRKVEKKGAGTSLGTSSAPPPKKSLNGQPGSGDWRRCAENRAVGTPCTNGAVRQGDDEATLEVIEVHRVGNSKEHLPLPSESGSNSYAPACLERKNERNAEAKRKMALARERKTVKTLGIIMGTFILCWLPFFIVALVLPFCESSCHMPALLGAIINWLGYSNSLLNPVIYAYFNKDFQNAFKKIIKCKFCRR

[3] = molecular target: T3, Adrenergic receptor alpha-1 (Rattus norvegicus, UniProt P15823+P23944+P43140); test: Binding affinity against rat Alpha-1 adrenergic receptor.; format: protein assay
T3 sequence (P15823 whole entry): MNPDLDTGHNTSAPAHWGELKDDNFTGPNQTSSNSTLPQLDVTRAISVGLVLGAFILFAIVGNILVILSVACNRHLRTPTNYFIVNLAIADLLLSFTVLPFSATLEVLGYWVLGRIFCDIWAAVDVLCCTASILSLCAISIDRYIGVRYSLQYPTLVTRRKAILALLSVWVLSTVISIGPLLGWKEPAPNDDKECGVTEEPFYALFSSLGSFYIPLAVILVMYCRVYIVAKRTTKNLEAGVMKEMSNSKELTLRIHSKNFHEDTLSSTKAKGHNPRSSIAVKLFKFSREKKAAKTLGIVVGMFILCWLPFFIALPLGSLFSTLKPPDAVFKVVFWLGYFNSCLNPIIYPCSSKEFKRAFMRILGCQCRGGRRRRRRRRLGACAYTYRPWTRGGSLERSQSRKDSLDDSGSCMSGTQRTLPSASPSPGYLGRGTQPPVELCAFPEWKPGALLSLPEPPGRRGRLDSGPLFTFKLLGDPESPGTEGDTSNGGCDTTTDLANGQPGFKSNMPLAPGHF
T3 sequence (P23944 whole entry): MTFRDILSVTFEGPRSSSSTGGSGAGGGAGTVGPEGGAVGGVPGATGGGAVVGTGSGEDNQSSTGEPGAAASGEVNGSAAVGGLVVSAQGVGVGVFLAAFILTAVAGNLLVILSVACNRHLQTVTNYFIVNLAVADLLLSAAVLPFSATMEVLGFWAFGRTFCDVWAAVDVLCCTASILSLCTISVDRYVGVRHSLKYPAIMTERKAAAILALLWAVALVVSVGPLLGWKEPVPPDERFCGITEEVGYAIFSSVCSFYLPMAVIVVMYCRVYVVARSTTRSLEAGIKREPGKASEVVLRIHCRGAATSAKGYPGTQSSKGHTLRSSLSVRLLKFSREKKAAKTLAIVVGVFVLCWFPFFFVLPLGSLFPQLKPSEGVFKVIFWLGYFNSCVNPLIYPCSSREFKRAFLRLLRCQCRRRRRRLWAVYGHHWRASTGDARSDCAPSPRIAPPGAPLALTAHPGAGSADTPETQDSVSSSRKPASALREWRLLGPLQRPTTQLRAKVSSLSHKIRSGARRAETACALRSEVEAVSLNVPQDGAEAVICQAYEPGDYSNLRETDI
T3 sequence (P43140 whole entry): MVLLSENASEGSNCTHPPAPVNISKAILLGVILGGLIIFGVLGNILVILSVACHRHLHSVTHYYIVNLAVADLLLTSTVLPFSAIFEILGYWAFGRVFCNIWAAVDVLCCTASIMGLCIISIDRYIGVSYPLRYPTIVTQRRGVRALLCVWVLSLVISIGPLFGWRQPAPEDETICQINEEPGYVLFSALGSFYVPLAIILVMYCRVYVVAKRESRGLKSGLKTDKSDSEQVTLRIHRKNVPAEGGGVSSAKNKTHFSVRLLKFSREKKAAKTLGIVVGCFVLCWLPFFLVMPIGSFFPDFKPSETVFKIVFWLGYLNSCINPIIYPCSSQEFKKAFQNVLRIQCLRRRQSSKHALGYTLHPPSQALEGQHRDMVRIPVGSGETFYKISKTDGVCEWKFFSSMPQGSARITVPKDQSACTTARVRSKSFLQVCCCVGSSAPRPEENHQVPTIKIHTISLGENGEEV

[4] = molecular target: T4, 5-hydroxytryptamine receptor 1B (Rattus norvegicus, UniProt P28564); test: Binding affinity determined in radioreceptor binding assay by using [3H]5-HT radioligand against 5-hydroxytryptamine 1B receptor
T4 sequence (P28564 whole entry): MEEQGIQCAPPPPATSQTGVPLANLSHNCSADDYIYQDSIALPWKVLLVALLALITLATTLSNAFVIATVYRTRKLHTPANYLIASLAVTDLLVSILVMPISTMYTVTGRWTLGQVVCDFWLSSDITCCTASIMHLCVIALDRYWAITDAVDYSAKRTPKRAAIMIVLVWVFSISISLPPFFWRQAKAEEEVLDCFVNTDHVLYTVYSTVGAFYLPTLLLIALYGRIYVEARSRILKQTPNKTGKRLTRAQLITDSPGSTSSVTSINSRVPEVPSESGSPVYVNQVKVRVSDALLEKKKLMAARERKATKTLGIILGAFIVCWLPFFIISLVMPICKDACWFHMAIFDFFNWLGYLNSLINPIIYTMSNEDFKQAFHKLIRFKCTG
Method in brief: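 Rat cortical tissue labelled with [3H]serotonin. The incubation medium included 8-OH-DPAT at 100 nM final. Run in duplicate, with one to five concentration–response curves per compound.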

[5] = molecular target: Serotonin 1 (5-HT1) receptor (Rattus norvegicus, UniProt P28564+P30940+P19327+P28565); test: Binding affinity in radioreceptor binding assay by using [3H]5-HT radioligand against 5-hydroxytryptamine 1 receptor; format: protein assay
[6] = molecular target: Serotonin 2 (5-HT2) receptor (Rattus norvegicus, UniProt P30994+P08909+P14842); test: Binding affinity in radioreceptor binding assay by using [3H]5-HT radioligand against 5-hydroxytryptamine 2 receptor; format: protein assay
[7] = molecular target: T5, D(2) dopamine receptor (Rattus norvegicus, UniProt P61169); test: Binding affinity against rat Dopamine receptor D2.
T5 sequence (P61169 whole entry): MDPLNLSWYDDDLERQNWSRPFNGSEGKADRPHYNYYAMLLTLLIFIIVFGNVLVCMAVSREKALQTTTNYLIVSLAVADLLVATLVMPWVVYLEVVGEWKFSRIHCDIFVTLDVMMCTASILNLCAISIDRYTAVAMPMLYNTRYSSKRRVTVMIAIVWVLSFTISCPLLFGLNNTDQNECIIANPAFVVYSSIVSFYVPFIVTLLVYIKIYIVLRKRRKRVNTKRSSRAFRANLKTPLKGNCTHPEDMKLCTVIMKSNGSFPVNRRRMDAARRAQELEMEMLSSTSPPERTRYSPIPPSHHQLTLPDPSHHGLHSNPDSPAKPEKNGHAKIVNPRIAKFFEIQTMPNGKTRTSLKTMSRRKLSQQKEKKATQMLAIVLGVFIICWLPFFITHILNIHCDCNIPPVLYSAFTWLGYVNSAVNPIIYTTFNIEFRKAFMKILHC

[8] = system: Rattus norvegicus; test: Effective dose in blocking conditioned avoidance responding (CAR) in the rat when administered intraperitoneally; format: functional; details: ip
Method in brief: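 Rats trained on a discrete-trial single-lever conditioned avoidance task, dosed ip and tested at the time of peak effect. Each dose was given to 6–12 rats. CAR reduction and loss of escape responding were recorded.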

[9] = molecular target: T4, 5-hydroxytryptamine receptor 1B; test: Binding affinity in radioreceptor binding assay by using [3H]5-HT radioligand against 5-hydroxytryptamine 1B receptor
Method in brief: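 Rat cortical membranes; [3H]serotonin as ligand, as in the 5-HT-1 assay, with 8-OH-DPAT added at 100 nM final to the incubation medium; assays run in duplicate; one to five concentration-response curves per compound.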

[10] = molecular target: T1, D(1A) dopamine receptor; test: Binding affinity in radioreceptor binding assay by using [3H]5-HT radioligand against Dopamine receptor D1
[11] = species on record: Rattus norvegicus; test: The percent loss of escape responding was determined for the estimated effective dose 50 values for CAR block; format: functional
[12] = molecular target: T5, D(2) dopamine receptor; test: Binding affinity in radioreceptor binding assay by using [3H]5-HT radioligand against Dopamine receptor D2
[13] = molecular target: T2, 5-hydroxytryptamine receptor 1A; test: Binding affinity in radioreceptor binding assay by using [3H]5-HT radioligand against 5-hydroxytryptamine 1A receptor

T1 sequence (P18901 whole entry): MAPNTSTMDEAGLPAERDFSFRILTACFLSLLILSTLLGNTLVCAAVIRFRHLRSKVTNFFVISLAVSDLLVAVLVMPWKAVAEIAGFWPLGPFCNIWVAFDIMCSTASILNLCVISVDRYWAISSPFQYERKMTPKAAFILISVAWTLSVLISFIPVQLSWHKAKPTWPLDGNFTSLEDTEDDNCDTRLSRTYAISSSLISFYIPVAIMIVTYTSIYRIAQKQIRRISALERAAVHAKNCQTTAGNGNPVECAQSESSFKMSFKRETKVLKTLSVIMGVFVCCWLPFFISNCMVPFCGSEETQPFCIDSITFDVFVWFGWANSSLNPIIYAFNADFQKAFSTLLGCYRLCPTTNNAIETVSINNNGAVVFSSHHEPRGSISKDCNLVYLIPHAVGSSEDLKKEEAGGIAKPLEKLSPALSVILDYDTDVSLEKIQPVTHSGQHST

Q: What does the source list for Oc1ccccc1N1CCNCC1?
A: Ki [1]: > 1000 nM; Ki [2]: 35.3 nM; Ki [3]: 516 nM; Ki [4]: 74.2 nM; Ki [5]: 117 nM; Ki [6]: > 1000 nM; Ki [7]: > 1000 nM; ED50 [8]: 26.2 mg/kg

Q: FC(F)(F)c1cccc(N2CCNCC2)c1 was tested. Which Ki [9] did it give?
A: 2.25 nM

Q: And the Ki [10]?
A: > 1000 nM

Q: And the Ki [3]?
A: 337 nM

Q: And the Loss [11]?
A: 0.6%

Q: And the Ki [12]?
A: 530 nM

Q: And the Ki [6]?
A: 31.1 nM

Q: What about the Ki [13] of the same compound?
A: 80.6 nM

Q: And the ED50 [8]?
A: 2.6 mg/kg
